Six compounds from ChEMBL document CHEMBL3351543, “Novel Type of Prodrug Activation through a Long-Range O,N-Acyl Transfer: A Case of Water-Soluble CREB Inhibitor” (ACS Med Chem Lett, 2014) can be followed below.

Data set [1] in a line: Half life in Dulbecco's Modified eagle medium at pH 7.7 containing 10% fetal bovine serum. In kind it is ADME. Particulars: cattle, Dulbecco's Modified Eagle medium with 10% fetal bovine serum. The method in brief:
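Compound incubated at 37 °C in DMEM with 10% FBS. At set times an aliquot was mixed with 9 volumes of acetonitrile to precipitate protein, and the supernatant was analysed by RP-HPLC with UV detection at 254 nm against an internal standard.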

Data set [2] in a line: Inhibition of CREB (unknown origin) assessed as reduction in KIX-KID interaction after 20 to 24 hrs by renilla luciferase complementation assay. Also noted: species or system Homo sapiens. The method in brief: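 In vitro Renilla luciferase complementation assay of KIX–KID interaction, run at 4 °C. Highest concentration tested 50 μM. IC50 given as mean ± SD of at least two independent experiments.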

The next data set relates to MDA-MB-231. Description: Growth inhibition of human MDA-MB-231 cells after 72 hrs by MTT assay. In kind it is functional. Particulars: MDA-MB-231, 72 h. An outline of the steps:
(§1)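 Cancer cells exposed to compounds for 72 h; growth measured by MTT assay. GI50 is the concentration giving 50% growth inhibition, highest concentration tested 100 μM. Mean ± SD of at least two independent experiments.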
Background: Tetrazolium dyes change colour on reduction, which living cells bring about.

Data set [3] can be described thus: Aqueous solubility in water. In kind it is physicochemical.
Data set [4] can be described thus: Inhibition of CREB (unknown origin) expressed in HEK293T cells assessed as reduction in CREB-mediated gene tanscription after 5 hrs by luciferase reporter gene assay. The note with it: Homo sapiens, HEK-293T. It counts as cell-based. An outline of the steps: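 CREB-Renilla luciferase reporter assay in living HEK 293T cells measuring CREB-mediated gene transcription. Highest concentration tested 50 μM. IC50 given as mean ± SD of at least two independent experiments.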
For orientation: In a reporter assay the amount or activity of a reporter protein is the signal.

The subject of the next data set is MDA-MB-468. Description: Growth inhibition of human MDA-MB-468 cells after 72 hrs by MTT assay. It counts as functional. The note with it: MDA-MB-468, 72 h. An outline of the steps: as §1
The next data set relates to A549. Briefly: Growth inhibition of human A549 cells after 72 hrs by MTT assay. It counts as functional, cell-based. Particulars: A549, 72 h. The method in brief:
as §1

A short description of data set [5]: Drug level in PBS buffer treated with 2-(3-(3-Aminopropoxy)-2-naphthamido)-5-chlorophenyl 3-(3-Aminopropoxy)-2-naphthoate dihydrochloride at room temperature assessed as compound formation. In kind it is physicochemical. An outline of the steps:
(§2)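 Compound incubated in PBS at room temperature at pH 7.40, 6.98, 6.48 or 6.01. Aliquots taken at set times were analysed by RP-HPLC, and percent parent remaining was quantified per chromatogram. Data fitted to first-order kinetics to derive t1/2; mean ± SD of two independent experiments.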

The subject of another data set is HEK-293T. Briefly: Inhibition of CREB in HEK293T cells assessed as reduction in forskolin-induced NR4A2 mRNA expression at 2.5 uM pre-incubated for 1 hrs before forskolin stimulation for 45 mins by RT-PCR method. It counts as cell-based. The note with it: Homo sapiens. The method in brief: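 HEK 293T cells pretreated with compounds for 1 h, then forskolin added for a further 45 min. Endogenous NR4A2 mRNA quantified by qRT-PCR as relative level; significance by Student's t test.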

A short description of data set [6]: Retention time of the compound by HPLC method. In kind it is physicochemical.
For another data set, the system named is MCF7. Description: Growth inhibition of human MCF7 cells after 72 hrs by MTT assay. It counts as functional. The note with it: MCF7, 72 h. The method in brief:
as §1

The nature of data set [7]: Half life in PBS buffer at pH 7.4 at 4 degC by RP-HPLC method. In kind it is ADME.
Data set [8] is described as follows: Half life in PBS buffer at pH 6.48 by RP-HPLC method. In kind it is ADME. An outline of the steps: as §2
The nature of data set [9]: Half life in PBS buffer at pH 6.01 by RP-HPLC method. It counts as ADME. An outline of the steps: as §2
The nature of data set [10]: Half life in PBS buffer at pH 6.98 by RP-HPLC method. In kind it is ADME. An outline of the steps: as §2
A short description of data set [11]: Half life in PBS buffer at pH 7.4 by RP-HPLC method. It counts as ADME. The method in brief: as §2

The structures appear in SMILES notation.

Compound `COc1cc2ccccc2cc1C(=O)Nc1ccc(Cl)cc1OC(=O)c1cc2ccccc2cc1OC` showed a half-life in [1] of 20 h. The results for the IC50 (in data set [2]; in data set [4]; in the data set with A549) were 170 nM, 1950 nM and 8780 nM, respectively. Besides, the GI50 was determined as 23500 nM with MDA-MB-231 and 8110 nM in the data set on MDA-MB-468. The compound also registered a solubility in data set [3] of less than 100 µg/mL.
For `Cl.NCCCOc1cc2ccccc2cc1C(=O)NCCCOc1cc2ccccc2cc1C(=O)Nc1ccc(Cl)cc1O`, the results for the IC50 (in [2]; in data set [4]; in the data set with A549) were 19700 nM, 2220 nM and 290 nM, respectively. Further, the Drug metabolism entry in data set [5] is reported as “metabolite_detected”. In addition, the GI50 with MDA-MB-231 was 370 nM; with MCF7, 140 nM; in the data set on MDA-MB-468 it was 220 nM. Further, the fold change (FC) in the data set with HEK-293T was determined as 10. Further, the concentration in solution in data set [3] (solubility) came to 120 µg/mL. This compound registered a Retention_time in [6] of 12.2 min.
Turning to `O=C(Nc1ccc(Cl)cc1)c1cc2ccccc2cc1O`, the IC50 in data set [2] stood at 2900 nM; in data set [4], 2290 nM; in the data set with A549, 2900 nM. Moreover, the values for the GI50 in the data set with MDA-MB-231, in the data set with MCF7 and in the data set with MDA-MB-468 were 2350 nM, 2810 nM and 1460 nM, respectively.
For `COc1cc2ccccc2cc1C(=O)Nc1ccc(Cl)cc1O`, the results for the IC50 (in data set [2]; in data set [4]; in the data set on A549) were greater than 50000 nM, greater than 50000 nM and greater than 100000 nM, respectively. In addition, the GI50 with MDA-MB-231, with MCF7 and in the data set on MDA-MB-468 was greater than 100000 nM each time.
As for `NCCCOc1cc2ccccc2cc1C(=O)Nc1ccc(Cl)cc1O`, the values for the IC50 (in data set [2]; in [4]; in the data set on A549) were greater than 50000 nM, 26200 nM and 2730 nM, respectively. For the same compound, the GI50 in the data set with MDA-MB-231 is 2190 nM; in the data set with MCF7, 1850 nM; with MDA-MB-468 it was 1200 nM.
Turning to `Cl.NCCCOc1cc2ccccc2cc1C(=O)Nc1ccc(Cl)cc1OC(=O)c1cc2ccccc2cc1OCCCN`, the half-life in data set [1] was less than 0.0833 h; in data set [7], 24 h; in data set [8], 1.91 h; in data set [9], 7.46 h; in data set [10], 0.628 h; in [11], 0.455 h. Further, the IC50 in data set [2] worked out at 4400 nM; in data set [4] it was 2270 nM; in the data set on A549, 590 nM. Further, the GI50 in the data set on MDA-MB-231 turned out to be 1300 nM; in the data set on MDA-MB-468, 330 nM. Also, in the data set on HEK-293T, the fold change (FC) worked out at 10. In data set [3], this compound returned a solubility greater than 100000 µg/mL.

Broadly, the half-life is the time in which the quantity being followed falls by half. Lower therefore signals rapid decline. For orientation: IC50 means the point on the concentration scale where inhibition reaches its midpoint. What is called GI50 is the concentration that inhibits growth by half. For orientation: solubility means the concentration that dissolves in the medium under given conditions.
